# Test results from PMC2289302 (The Journal of Cell Biology, 1992).
# How the values were obtained:
# [1] = target: LDV peptide-RSA conjugate (human); test: cell adhesion assay
# A375 melanoma cells = format: cell-based, human; settings: 5 ug/ml peptide, no activation, Figs. 2 and 3
# Outline: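 Surfaces coated at 5 ug/ml with plasma fibronectin or with synthetic peptides, each carrying an NH2-terminal cysteine on a gly-gly-gly tail and conjugated to SMCC-derivatized RSA. Human melanoma A375 cells were left to adhere for 1 h. Nonadherent cells were washed off. Adherent monolayers were photographed under phase contrast on an inverted microscope to judge adhesion and spreading.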
# alpha 4 beta 1 integrin = alpha 4 beta 1 integrin (human (endogenous in Jurkat, Ramos, …, UniProt P13612;P05556)); test: cell adhesion assay
Molecule,IC50 (alpha 4 beta 1 integrin),also measured
alpha 4 beta 1 integrin (from UniProt P13612;P05556) (receptor),–,molar concentration of peptide conjugate required for 50% adhesion [1]: > 2000
rsa-EILDVPST,–,"adhesion of A375 melanoma cells to coated surface, in words (A375 melanoma cells): able to support the adhesion"
EILDV [EILDV peptide],660 µM,–
LHGPEILDVPST [B12 peptide],400 µM,–
GPEILDVPST [GPEILDVPST peptide],450 µM,–
DELPQLVTLPHPN [A13 peptide],> 1000 µM,–
